Hits are enriched below; roughly 2.6% of the tested compounds scored in any of these assays.
MITF act = activators of MITF-driven TRPM1 promoter activity in SK-MEL-5 cells | SK-MEL-5 TRPM1-promoter luciferase, 24 h; % of positive control, neutral wells = 0 | activation, % at 12.5 µM | 0.75% of 300,000 active;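 active = mean activation of at least 80% with every replicate also reaching 80%; inconclusive = mean reaches 80% but some replicate falls short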;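 note: 0% = neutral control wells and 100% = parthenolide positive control wells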
esBAF inh = blocks esBAF chromatin remodeling in mouse ES cells. reporter increase, % at 12.5 µM. Bmi1-luciferase knock-in reporter, 24 h; 100% = twice the neutral-well signal. 2% of 350,000 active; in the data active = activation above about 40%; inconclusive = no clear call, values can overlap the other calls;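 note: 0% = median of the plate's neutral control wells and 100% = double that signal; a rise in the Bmi1 reporter signal indicates esBAF inhibition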
Xi reactivation = activators of X-chromosome reactivation in mouse fibroblasts; XiGFP mouse fibroblasts, % GFP-positive cells imaging, 3 d; cells co-treated with 5-aza-dC sensitizer; scaled so ellipticine positive control = 100%; activation, % at 7.58 µM; 0.055% of 360,000 active; AID 743238;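 active = mean normalized replicate activation at least 10% and every replicate at or above 10%; inconclusive = only one of the two criteria met; inactive = mean below 10% and not all replicates reach 10%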;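 note: 0% = median of on-plate neutral control wells and 100% = ellipticine 6 µM median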
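System: SV40-immortalized XiGFP fibroblast cells, line 68-5-11 / Incubation: 3-day compound exposure, then 15 min fixation at room temperature / Compound: single concentration per compound, delivered by pin transfer / Buffer or medium: DMEM plus 5-aza-dC sensitizer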
Wnt bcat act = activators of Wnt/beta-catenin signaling; activation, % at 9.35 µM; 1.2% of 300,000 active; Wnt/beta-catenin reporter cell assay, activator, plate reader; in the data active = activation above about 30%, passing the limit was not always enough; inconclusive = no clear call, values can overlap the other calls;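 note: 0% = neutral control wells and 100% = positive control wells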
Vif inh = blocks HIV Vif function; HEK293T cells, Vif self-association by quenched fluorescence, imaging, 24 h; 0.35% of 340,000 active; inhibition, % at 7.49 µM; in the data active = inhibition above about 50%, passing the limit was not always enough; inconclusive = no clear call, values can overlap the other calls; inactive = below about 31%
* marks the source's active call; other numbers are inactive results; u = inconclusive; x = no result given.

SMILES | MITF act | esBAF inh | Xi reactivation | Wnt bcat act | Vif inh
O=C(c1ccco1)N1CCN(c2ncnc3c2nnn3Cc2ccccc2Cl)CC1 | -4 | -1 | x | x | 60*
O=C(C=Cc1ccc2c(c1)OCO2)c1ccccc1 | 68 | 50* | 0 | 2 | -7
CNc1ccc(/C=C/C(=O)c2ccc(C)cc2)cc1[N+](=O)[O-] | -2 | x | 0 | -2 | 5
N#C/C(=C/c1cccs1)c1ccccn1 | u | x | 0 | 44* | -12
Cc1cc(C(=O)Nc2cccnc2)no1 | -1 | x | x | 0 | 5
CO[C@@H]1CN(C)C(=O)c2ccc(NC(=O)c3cnccn3)cc2OC[C@@H](C)N(C)C[C@@H]1C | x | x | 0 | x | x
COC(=O)CCCNC(=O)c1ccc2nc(Cc3ccc(OC)cc3)oc2c1 | 26 | 17 | 0 | 1 | 7
CCOc1ccc(-c2ccc(SCC(=O)NC3CCCCC3)nn2)cc1 | 94* | u | 0 | 20 | -3
COc1cccc(-c2cc(C(=O)NCc3cccs3)no2)c1 | 134* | 72* | 2 | 3 | -2
CC(C)Oc1ccc(C(=O)NCCCNC(=O)c2cccnc2)cc1 | -3 | 2 | 0 | 38* | -4
CCn1nc(C(=O)NNC(=O)c2ccccc2)c2ccccc2c1=O | 29 | 46* | 0 | 12 | -3
COc1ccccc1OCC(=O)Nc1ncc(C)s1 | 80 | 9 | 2 | 36* | -3
O=C(NC(=S)Nc1nc2ccccc2s1)c1ccco1 | 0 | x | 0 | 53* | 0
Cc1nc2sc(-c3ccccc3)cc2c(=O)[nH]1 | -26 | -57 | x | 8 | -15
C=CCn1c(=O)c(C(=O)Nc2ccc(C)cc2)c(O)c2ccccc21 | x | 67* | 0 | 6 | -4
CN(CC(=O)Nc1ccccc1Br)C(=O)COc1ccc2ccccc2c1 | -15 | 41* | 0 | 1 | -3
O=C(CN1CCOCC1)N/N=C/C(Br)=C\c1ccccc1 | 10 | x | 0 | -1 | -5
Fc1ccc(NC(=S)N/N=C/c2ccc(F)c(F)c2)c(F)c1 | x | 19 | x | x | 110*
O=C1/C(=C/N(C(=O)c2ccco2)c2ccc(Cl)cc2)Sc2ccccc21 | 67 | x | x | x | 1
CCOc1ccc(S(=O)(=O)Nc2cccc(C(=O)N(C)CC(=O)Nc3ccc(OC)cc3)c2)cc1 | -1 | 5 | 0 | -3 | 72*
O=c1oc(-c2ccc(Br)cc2)nc2ccccc12 | 5 | 46* | 0 | 8 | -7
O=C(Nc1ccc2nc(-c3cccs3)[nH]c2c1)c1ccco1 | 103* | 83* | x | x | x
Cc1ccc(C2C(C(=O)c3cccs3)=C(O)C(=O)N2c2cccc(C)n2)cc1 (stereo not drawn) | x | x | 0 | 34* | -8
COc1ccc(-c2c(C)c3ccc(OCC(C)=O)cc3oc2=O)cc1 | x | 68* | x | 27 | -5
CCC1(C)Nc2ccccc2C(=O)N1O (stereo not drawn) | 6 | 6 | x | x | 1
SMILES | MITF act | esBAF inh | Xi reactivation | Wnt bcat act | Vif inh
CCCC(=O)Nc1ccc2c(c1)C(=O)N(C)[C@@H]1CC[C@@H](CC(=O)Nc3ccccc3)O[C@H]1CO2 | x | 2 | 0 | x | x
CCC(C)c1ccc(OCC(=O)Nc2cccc(C(=O)Nc3ccc(C(=O)O)cc3)c2)cc1 (stereo not drawn) | 42 | 47* | 0 | 20 | -9
Cc1ccc(C(=O)n2nc(-c3cccnc3)nc2N)cc1 | -2 | x | x | x | 0
COc1ccc(NC(=O)N(C)C[C@@H]2Oc3ccc(NS(=O)(=O)c4c(C)noc4C)cc3CC(=O)N([C@@H](C)CO)C[C@@H]2C)cc1 | x | -22 | -1 | x | x
CN(C)CC/C=C1/c2ccccc2CS(=O)(=O)c2ccccc21 | 1 | 8 | 0 | 0 | 85*
CC(C)NC(=O)c1cc2ccccc2o1 | x | 1 | x | -2 | -7
Cc1cc(C)nc(N/N=C/c2ccccc2OCc2ccc(Cl)cc2)n1 | 24 | x | 0 | 35* | -10
Cc1oc2c(cc(NS(=O)(=O)c3ccc(F)cc3)c3ccccc32)c1C(=O)O | -31 | -5 | 0 | 0 | 11
CCCn1c(=N)c(C(=O)NCc2ccc3c(c2)OCO3)cc2c(=O)n3cccc(C)c3nc21 | 6 | 15 | x | -2 | 93*
Cc1cccc(C)c1NC(=O)COc1ccc2c(C)c(Cc3ccccc3)c(=O)oc2c1C | -11 | x | 0 | 0 | 53*
CC=Cc1ccc2n(c1=O)C[C@H]1[C@H](CO)[C@@H](C(=O)N[C@H](C)c3ccccc3)[C@@H]2N1Cc1ccccc1 (mixture of isomers) | x | x | 0 | x | x
CCOC(=O)c1ccc(Nc2ccc(C(C)=O)cc2)cc1 | x | 76* | 0 | 13 | -2
COc1ccc2nc(NC(=S)NC(=O)c3ccco3)sc2c1 | 73 | x | 0 | 22 | 1
COc1ccc(CN(C)C[C@H]2OCCCC[C@@H](C)Oc3ccc(NS(=O)(=O)c4ccccc4)cc3C(=O)N([C@@H](C)CO)C[C@H]2C)cc1 | x | 0 | 0 | x | x
Cc1noc(C)c1NC(=O)Nc1ccc2c(c1)CC(=O)N([C@H](C)CO)C[C@H](C)[C@@H](CN(C)CC1CC1)O2 | x | -3 | -1 | x | x
c1ccc(-n2ncc3c(NCc4cccs4)ncnc32)cc1 | x | 45* | x | 71* | -22
Cc1ccccc1S(=O)(=O)N1[C@@H]2CNC[C@H]1C2c1ccc(/C=C/c2ccccc2)cc1 (stereo partly drawn) | x | x | 0 | x | x
CO[C@@H]1CN(C)C(=O)c2cc(NC(=O)Nc3cccc(Cl)c3)ccc2OC[C@H](C)N(C)C[C@H]1C | x | 3 | 0 | x | x
COc1ccccc1S(=O)(=O)N1C[C@@H](O)COC[C@@H]2O[C@H](CC(=O)O)CC[C@H]21 | x | 1 | 0 | x | x
O=C(c1ccc(COc2ccc(F)cc2)o1)n1cccn1 | -3 | 0 | x | 1 | 1
Cc1cc(OCC(=O)N(C)C2CCCCC2)cc(C)c1Cl | 45 | x | 0 | -1 | 6
Cn1cccc1C(=O)OCC(=O)c1c[nH]c2ccccc12 | 112* | x | 0 | -2 | -2
O=C(OCc1ccccc1)N1CCC2CC1c1ccc(/C=C/CCCCl)cc12 (stereo not drawn) | x | 59* | 0 | 1 | -5
Cn1cnc(S(=O)(=O)N[C@@H]2CC[C@@H](CC(=O)Nc3ccc(-c4ccccc4)cc3)O[C@@H]2CO)c1 | x | 2 | 0 | x | x
COn1c(=O)c(-c2ccccc2)[n+]([O-])c2ccccc21 | 6 | -2 | 0 | 3 | 51*
CS(=O)(=O)N1CC2(C1)[C@H](c1ccccc1)[C@H](CO)N2C(=O)C1CCC1 | x | x | 0 | x | x
Cc1ccc(O)c(CNc2cccc(C)n2)c1 | 8 | 15 | 0 | 1 | -4
N#Cc1cc2nc(O)c(O)nc2cc1[N+](=O)[O-] | -7 | 0 | 0 | 0 | 51*
COc1ccc(-c2cc(-c3ccc(OC)cc3)nc(-c3ccc4c(c3)NC(=O)CO4)c2)cc1 | 8 | -1 | x | -2 | -3
C[C@H](CO)N1C[C@H](C)[C@@H](CN(C)Cc2ccncc2)Oc2ccc(NC(=O)Cc3ccccc3)cc2CC1=O | x | -2 | 0 | x | x
